The source made the active and inactive calls. The rule behind the calls is not given here.

Data on 5 compounds can be found in ChEMBL document CHEMBL4364301 (Eur J Med Chem, 2019).

Data set [1] deals with MCF7. The data set is described as follows: Antiproliferative activity against human MCF7 cells assessed as T/C value at 3.2 x 10^-1 uM incubated for 96 hrs by propidium iodide based 2D monolayer assay. Type of data set: functional.
Data set [2] has as its system MCF7. Put plainly: Antiproliferative activity against human MCF7 cells assessed as T/C value at 3.2 x 10^-3 uM incubated for 96 hrs by propidium iodide based 2D monolayer assay. Type of data set: functional.
Data set [3] deals with MCF7. The data set is described as follows: Antiproliferative activity against human MCF7 cells assessed as T/C value at 3.2 uM incubated for 96 hrs by propidium iodide based 2D monolayer assay. Format: functional.
Data set [4] concerns MCF7. Put plainly: Antiproliferative activity against human MCF7 cells assessed as T/C value at 1 x 10^1 uM incubated for 96 hrs by propidium iodide based 2D monolayer assay. Format: functional.
In data set [5] the test system is MCF7. Put plainly: Antiproliferative activity against human MCF7 cells assessed as T/C value at 3.2 x 10^-2 uM incubated for 96 hrs by propidium iodide based 2D monolayer assay. Type of data set: functional.
For data set [6], the system named is MCF7. The data set is described as follows: Antiproliferative activity against human MCF7 cells assessed as T/C value at 1 uM incubated for 96 hrs by propidium iodide based 2D monolayer assay. Format: functional.
The subject of data set [7] is MCF7. Put plainly: Antiproliferative activity against human MCF7 cells assessed as T/C value at 1 x 10^2 uM incubated for 96 hrs by propidium iodide based 2D monolayer assay. Type of data set: functional.
The test system of data set [8] is MCF7. Put plainly: Antiproliferative activity against human MCF7 cells assessed as reduction in cell growth incubated for 96 hrs by propidium iodide based 2D monolayer assay. Type of data set: functional. Conditions: MCF7, 96 h.
Data set [9] deals with MCF7. Put plainly: Antiproliferative activity against human MCF7 cells assessed as T/C value at 3.2 x 10^1 uM incubated for 96 hrs by propidium iodide based 2D monolayer assay. Format: functional.
Data set [10] has as its system MCF7. The data set is described as follows: Antiproliferative activity against human MCF7 cells assessed as T/C value at 1 x 10^-2 uM incubated for 96 hrs by propidium iodide based 2D monolayer assay. Type of data set: functional.
Data set [11] has as its system MCF7. The data set is described as follows: Antiproliferative activity against human MCF7 cells assessed as T/C value at 1 x 10^-1 uM incubated for 96 hrs by propidium iodide based 2D monolayer assay. Format: functional.
The test system of data set [12] is CWR22R. Put plainly: Antitumor activity against human 22Rv1 cells xenografted in NMRI mouse assessed as reduction of tumor volume at 100 mg/kg, ip administered for 16 days and measured on day 10. Type of data set: functional, organism-based. A digest of the protocol: (§1)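 Male NMRI nu/nu mice carried hind-flank 22Rv1 implants and were randomised at 80–200 mm³ tumour volume. Compound was given i.p. at 100 mg/kg/day as 16–18 daily doses in 10% EtOH, 10% Cremophor EL, 5% dextrose; vehicle controls were treated likewise. Tumours were measured by two-dimensional caliper twice weekly and reported as relative tumour volume. T/C was taken from group medians; doubling and quadrupling times were derived from tumour volume.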
Background: Xenograft models place foreign cells or tissue in a host animal.

The nature of data set [13]: Toxicity in NMRI mouse xenografted with human 22Rv1 cells assessed as body weight loss at 100 mg/kg, ip administered for 16 days and measured on day 40. Format: organism-based. Conditions: in vivo, 384 h. In a few lines: (§2)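 Male NMRI nu/nu 22Rv1-xenograft mice were dosed i.p. at 100 mg/kg/day for 16–18 daily doses in 10% EtOH, 10% Cremophor EL, 5% dextrose vehicle. Body weight was recorded to assess tolerance, and adjusted survival and group median body weight loss were reported.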

Data set [14] deals with CWR22R. The data set is described as follows: Antitumor activity against human 22Rv1 cells xenografted in NMRI mouse assessed as tumor volume doubling time at 100 mg/kg, ip administered for 16 days (reference value: 2.7 day). Type of data set: functional. A digest of the protocol:
as §1

Data set [15] can be described thus: Toxicity in NMRI mouse xenografted with human 22Rv1 cells assessed as survival rate at 100 mg/kg, ip administered for 16 days and measured on day 40. Format: organism-based. Conditions: in vivo. In a few lines: as §2
The test system of data set [16] is CWR22R. Put plainly: Antitumor activity against human 22Rv1 cells xenografted in NMRI mouse assessed as reduction of tumor volume at 100 mg/kg, ip administered for 16 days and measured on day 20. Format: functional, organism-based. A digest of the protocol: as §1
Data set [17] relates to CWR22R. The data set is described as follows: Antitumor activity against human 22Rv1 cells xenografted in NMRI mouse assessed as tumor volume quadrupling time at 100 mg/kg, ip administered for 16 days (reference value: 6.2 day). Format: functional. In a few lines: as §1
The subject of data set [18] is CWR22R. The data set is described as follows: Antitumor activity against human 22Rv1 cells xenografted in NMRI mouse assessed as inhibition of tumor growth by measuring T/C value at 100 mg/kg, ip administered for 16 days and measured on day 14. Format: functional. A digest of the protocol:
as §1

The nature of data set [19]: Toxicity in ip dosed NMRI nu/nu mouse assessed as maximum tolerated dose. Type of data set: organism-based. Conditions: in vivo.
Data set [20] has as its target T1, Androgen receptor (Rattus norvegicus, UniProt P15207).
T1 sequence (P15207 whole entry): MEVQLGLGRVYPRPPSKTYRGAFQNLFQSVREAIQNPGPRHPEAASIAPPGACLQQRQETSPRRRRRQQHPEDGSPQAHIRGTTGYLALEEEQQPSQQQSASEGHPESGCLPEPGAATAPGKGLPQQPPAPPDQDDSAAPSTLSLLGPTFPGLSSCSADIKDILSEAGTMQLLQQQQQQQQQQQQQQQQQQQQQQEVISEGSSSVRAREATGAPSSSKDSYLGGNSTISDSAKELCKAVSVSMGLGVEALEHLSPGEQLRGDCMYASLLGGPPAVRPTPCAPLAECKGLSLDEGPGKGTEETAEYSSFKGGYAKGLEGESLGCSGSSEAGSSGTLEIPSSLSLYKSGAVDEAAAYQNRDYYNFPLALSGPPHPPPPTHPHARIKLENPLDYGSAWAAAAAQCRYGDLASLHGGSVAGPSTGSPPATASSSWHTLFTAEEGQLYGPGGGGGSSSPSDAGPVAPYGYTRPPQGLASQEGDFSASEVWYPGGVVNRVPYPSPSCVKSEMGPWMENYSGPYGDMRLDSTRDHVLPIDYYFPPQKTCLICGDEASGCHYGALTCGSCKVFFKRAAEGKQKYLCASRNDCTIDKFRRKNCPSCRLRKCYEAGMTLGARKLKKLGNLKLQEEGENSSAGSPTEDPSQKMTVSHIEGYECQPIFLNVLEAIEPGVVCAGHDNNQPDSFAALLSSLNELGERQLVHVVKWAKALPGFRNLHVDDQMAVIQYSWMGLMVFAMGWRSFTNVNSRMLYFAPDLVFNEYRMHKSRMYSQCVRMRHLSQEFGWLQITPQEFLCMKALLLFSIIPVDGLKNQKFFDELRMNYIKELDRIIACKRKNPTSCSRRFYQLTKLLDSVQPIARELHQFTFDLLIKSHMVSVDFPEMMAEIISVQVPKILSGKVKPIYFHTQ
Put plainly: Antagonist activity at GAL4-DBD fused rat androgen receptor expressed in UAS-bla 293 cells assessed as reduction in R1881-induced activation incubated for 16 hrs followed by fluorescence substrate addition and measured after 2 hrs by beta lactamase reporter gene assay. Type of data set: cell-based.

Consider `CC(O)(CSc1cc(C(F)(F)F)cc(C(F)(F)F)c1)C(=O)Nc1cccc(C(F)(F)C(F)(F)F)c1` (racemic), for which the T/C in [1] worked out at 121%; in data set [2], 86%; in data set [3], 109%; in [4] it was 36%; in data set [5], 118%; in data set [6] it was 119%. Moreover, the T/C in data set [7] amounted to 5%; in data set [9], 10%; in data set [10], 115%; in data set [11], 111%. For the same compound, the IC50 in data set [8] was 8.52 µM. Also, the IC70 in data set [8] came to 10.8 µM.

`CC(O)(COc1ccc(C(F)(F)C(F)(F)F)cc1)C(=O)Nc1cc(C(F)(F)F)cc(C(F)(F)F)c1` (racemic): the T/C was determined as 118% in data set [1]; 103% in data set [2]; 57% in data set [3]; 26% in [4]; 112% in data set [5]; 115% in data set [6]. Also, the T/C in [7] was found to be 3%; in data set [9], 3%; in data set [10], 100%; in data set [11] it was 116%. In addition, the IC50 in data set [8] came to 4.01 µM. The IC70 in data set [8] was determined as 6.15 µM.

Take `CC(O)(COc1ccc(S(F)(F)(F)(F)F)cc1)C(=O)Nc1cc(C(F)(F)F)cc(C(F)(F)F)c1` (racemic): the result in [12] and in data set [16] was Active. Further, the Activity entry in data set [13] was “Non-Toxic”. In addition, the Time in data set [14] was found to be 6.7 days; in data set [17], 14.3 days. The survival at 384 h in data set [15] turned out to be 100%. Also, the T/C in [18] was determined as 43.9%. Moreover, the MTD in data set [19] turned out to be 100 mg/kg.

Consider `CC(O)(COc1cccc(S(F)(F)(F)(F)F)c1)C(=O)Nc1ccc([N+](=O)[O-])c(C(F)(F)F)c1` (racemic), for which the IC50 in [20] came to 0.54 µM.

Consider `CC(O)(COc1ccccc1C(F)(F)F)C(=O)Nc1ccc(S(F)(F)(F)(F)F)cc1` (racemic), for which the IC50 in data set [20] turned out to be 1.81 µM.

For orientation: T/C means the result in the treated group divided by that in the control group, in per cent. The IC50 is the concentration at which inhibition is half-maximal. One may read the IC70 as the concentration at which the effect reaches the 70% level. What is called MTD is the highest dose tested that stayed within the study's limit of toxicity.
